A selection: hits, their analogues and other compounds. The true share with any hit is near 6.4%.
PLK1 kinase inh – human PLK1 kinase inhibitors, primary screen, biochemical, TR-FRET; inhibition, % at 10 µM; 97,000 tested, 0.53% active; recombinant PLK1 kinase, TR-FRET peptide phosphorylation; Serine/threonine-protein kinase PLK1 (Homo sapiens), P53350;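 active means inhibition of 50% or more in the single-concentration screen; inactive means inhibition below 50%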;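 further: 0% = DMSO max control and 100% = H-89 dihydrochloride min control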
Target sequence (P53350 whole entry, looked up): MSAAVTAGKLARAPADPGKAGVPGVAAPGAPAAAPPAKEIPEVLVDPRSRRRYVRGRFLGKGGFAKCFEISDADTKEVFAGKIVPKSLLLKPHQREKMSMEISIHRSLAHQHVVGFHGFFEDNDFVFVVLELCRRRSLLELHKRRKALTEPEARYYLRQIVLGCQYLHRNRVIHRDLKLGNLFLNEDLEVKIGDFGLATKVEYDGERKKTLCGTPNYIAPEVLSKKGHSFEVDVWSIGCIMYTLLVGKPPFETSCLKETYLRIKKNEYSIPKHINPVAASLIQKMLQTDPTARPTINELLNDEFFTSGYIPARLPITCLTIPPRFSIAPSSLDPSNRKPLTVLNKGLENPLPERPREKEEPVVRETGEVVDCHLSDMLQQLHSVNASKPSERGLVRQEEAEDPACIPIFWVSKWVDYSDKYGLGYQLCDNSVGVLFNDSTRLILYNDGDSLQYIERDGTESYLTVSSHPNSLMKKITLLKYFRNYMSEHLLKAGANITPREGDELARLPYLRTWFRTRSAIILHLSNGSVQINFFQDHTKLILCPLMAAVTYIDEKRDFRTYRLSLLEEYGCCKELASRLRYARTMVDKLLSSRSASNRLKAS
Rev-RRE block – HIV-1 Rev-RRE binding inhibitors, primary screen, biochemical, FRET, protein-RNA interaction. Rev peptide-RRE RNA binding. inhibition, % at 8 µM. 97,000 tested, 0.79% active. AID 704, 2007;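 active means inhibition above the screen-wide mean plus 3 SD, cut at about 35% in these data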;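 further: 0% = median DMSO wells and 100% = median Neomycin B control wells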
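Assay system: labelled RRE RNA duplex and labelled Rev peptide / Medium: HEPES pH 7.5 salt buffer with EDTA / Reagent: labelled Rev peptide / Schedule: 5 + 15 min at 25 °C / Signal: FRET, excitation 480 nm, emission 540 nm donor and 671 nm acceptor / Benchmarks: DMSO and neomycin B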
PostGolgi ctrl – growth inhibition of yeast control strain, primary screen, counter-screen for post-Golgi transport modulator project | efflux-deficient yeast background strain, growth absorbance A615, 16 h | AID 738, 2007 | inhibition, % at 10 µM | 98,000 tested, 5% active
Plk1 PBD FP – Plk1 polo box domain binding inhibitors, primary screen, biochemical, fluorescence polarization; Serine/threonine-protein kinase PLK1 (Homo sapiens), P53350; Plk1 PBD phosphopeptide binding; inhibition, %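 (tested at about 20 µM)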; 97,000 tested, 0.13% active; AID 693, 2007; in the data active means inhibition above about 34%, passing the limit was not always enough
EphB4 ephrin blk – EphB4-ephrin-B2 interaction antagonists, primary screen, biochemical, TNYL-RAW peptide probe, fluorescence polarization. Ephrin type-B receptor 4 (Homo sapiens), P54760. EphB4 LBD / TNYL-RAW-Alexa532 peptide. inhibition, % at 7 µM. 97,000 tested, 0.15% active. AID 720, 2007;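 active means inhibition above the screen-wide mean inhibition plus 3 SD, cut at about 15% in these data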;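 further: 0% = DMSO wells and 100% = excess unlabeled TNYL-RAW peptide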
PostGolgi yeast – phenotypic screen on post-Golgi transport, primary screen | inhibition, % at 10 µM | 98,000 tested, 0.9% active | AID 739, 2007 | post-Golgi transport phenotypic cell assay;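 further: yeast cells grown in 1536-well plates; yeast grown about 18 h at 30C before absorbance read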
* = called active by the depositor; / = no result shown; [ ] = remark or other dose. Unless noted, no stated cut-off is given here; in the data, active means inhibition above about 30%; inactive means the rest.

SMILES	PLK1 kinase inh	Rev-RRE block	PostGolgi ctrl	Plk1 PBD FP	EphB4 ephrin blk	PostGolgi yeast
CCOCCC(=O)Nc1cc(Cl)ccc1OC	-3	3	3	9	0	10
CCOC(=O)C1(C(F)(F)F)N=C(c2cccnc2)OC(N2CCOCC2)=N1 (centres undefined)	1	0	-9	-4	-3	-7
CCOC(=O)C1CCCN(C(=O)c2sc3nc(-c4ccc(OC)cc4)cn3c2C)C1 (centres undefined)	-7	7	8	-10	-7	1
CC(O)Cc1nsc(NC(=O)c2ccc(Br)o2)n1 (centres undefined)	-17	3	5	2	-4	0
CCn1c(SCc2ccc(Cl)cc2Cl)nc2nc3c(cc2c1=O)CCCC3	-2	13	6	4	-4	2
Cc1cc(NC(=O)CSc2nnc(C3COc4ccccc4O3)o2)no1 (centres undefined)	-14	2	42*	-2	3	1
CCOc1ccc(C2NC(=O)C(C#N)=C(S)N2c2ccc(C)cc2)cc1OC (centres undefined)	-2	-1	8	-10	-3	0
Cc1nc2ccccc2nc1N1CCCCC1	-3	-4	17	-11	-7	0
CC(C)(C)S(=O)(=O)c1cnc2c(-c3ccc(F)cc3)cnn2c1N	-8	3	-5	3	-6	-4
Cc1nn(Cc2ccc(Cl)cc2)c(C)c1NC(=O)c1noc2c1CCc1ccccc1-2	-12	9	42*	-4	10	-1
O=C1C(=O)N(CCO)C(c2ccccc2)/C1=C(\O)c1ccccc1 (centres undefined)	55*	5	14	-8	0	-3
CC1CCN(S(=O)(=O)c2ccc(S(=O)(=O)NCC(=O)C(C)(C)C)cc2)CC1	-5	6	-1	0	7	-3
Cc1cc2ncn(C3CC(=O)N(Cc4ccccc4)C3=O)c2cc1C (centres undefined)	-7	13	40*	17	4	5
COc1ccccc1C1C(C(=O)c2cc3ccccc3o2)=C(O)C(=O)N1CCN1CCOCC1 (centres undefined)	-5	6	9	-22	5	1
c1ccc(-c2nc(NCC3CCCO3)c3oc4ccccc4c3n2)cc1 (centres undefined)	-2	13	53*	8	-2	2
COc1ccc2nc(NC(=O)c3cccc(OCc4c(C)noc4C)c3)sc2c1	/	/	33*	/	/	18
Fc1ccc(-c2nnc(CN3CCC(c4nc5ccccc5s4)CC3)o2)cc1	/	/	38*	/	/	16
O=C(c1ccccc1)N1CCCCC(Sc2nnc3ccccn23)C1=O (centres undefined)	/	/	31*	/	/	-2
C=CCn1c(SCc2c(C)noc2C)nc2sc(C)c(C)c2c1=O	-7	14	35*	-14	-5	-4
COc1ccc(OC)c(N2Cc3cc(C)c(C)cc3C2)c1	-1	4	1	5	-3	-3
O=C(O)C1CC=CCC1C(=O)NCc1ccc2c(c1)OCO2 (centres undefined)	-18	1	/	13	3	/
Oc1oc(-c2ccccc2)nc1C=Nc1cccc2ccccc12	-12	4	40*	26	1	12
Cc1ccc(-c2nnc(Sc3nc4ccccc4o3)c3ccccc23)cc1	-3	9	64*	13	-1	-22
CC(C)NC(=O)COC(=O)c1ccc(Cl)c(S(=O)(=O)N2CCCC2)c1	-3	8	32*	-10	3	-3
Cc1cccc(C)c1N1CCN(c2ccc3nnc(C(F)(F)F)n3n2)CC1	2	12	48*	-6	9	19
SMILES	PLK1 kinase inh	Rev-RRE block	PostGolgi ctrl	Plk1 PBD FP	EphB4 ephrin blk	PostGolgi yeast
O=C1CCCc2ccccc2N1Cc1c(Cl)cccc1Cl	-9	3	41*	-7	6	8
COc1ccc(N/N=C(\C=N\O)C(=O)c2ccc(OC)cc2)cc1	8	5	35*	8	7	8
COc1ccc(/C=C/C(=O)CC(O)(c2ccccc2)C(F)(F)F)cc1 (centres undefined)	11	20	/	8	6	/
CCOC(=O)CC(=O)CSc1nc(-c2cccnc2)ccc1C#N	-15	88*[fluorescence artefact?]	4	6	4	0
CC(C)(CN1CCCCC1)NS(=O)(=O)c1ccc(Cl)cc1	-1	4	19	-26	-5	-9
Cc1cc(=O)n2nc(-c3ccc(C(F)(F)F)cc3)sc2n1	-10	6	28	-2	-1	13
O=C(c1ccc(Cl)cc1)c1oc2ccccc2c1CS(=O)(=O)c1ccccc1	-4	9	31*	8	-7	2
Nc1c(C(=O)NC2CCCCC2)nsc1C(=O)OCC(=O)NC1CCCCC1	-5	8	31*	8	-5	-8
COc1cc(C(=O)N2CCC(O)(c3ccccc3)CC2)cc(OC)c1OC	-11	8	9	-8	4	-3
O=C1C2C3C=CC(C3=C(c3ccccc3)c3ccccc3)C2C(=O)N1Cc1ccccc1 (centres undefined)	-5	4	8	37	-6	-4
Cc1ccc(SCCNS(=O)(=O)c2ccc3c(c2)OCCO3)cc1	-6	10	46*	-29	-10	0
CCOC(=O)N1CCC(n2c(SCC(=O)Nc3nccs3)nc3ccsc3c2=O)CC1	-8	6	-2	-1	-1	1
Cc1nc(NC(C)c2ccccc2)c2oc3ccccc3c2n1 (centres undefined)	-5	10	74*	24	-5	9
COC(=O)c1ccc(NC(=O)c2cn(-c3ccccc3)nc2-c2ccncc2)cc1	-16	4	32*	29	-4	72*
COc1ccc(C(C)=O)cc1CSc1nnc(-c2ccccc2O)n1-c1ccccc1	-15	6	19	-26	1	4
COc1ccc(-n2c(SCC(=O)Nc3ccc4c(c3)OCO4)nc3ccccc3c2=O)cc1	-7	2	54*	4	-6	-3
COc1cccc(-c2cn3nc4c(nc3n2)CCCC4)c1	0	28	1	-8	5	-3
Clc1cccc(Cl)c1Cn1cnc2c(N3CCCCCC3)ncnc21	-6	10	34*	2	4	1
CCOC(=O)c1[nH]c(C)c(C(=O)NCCCOC(C)C)c1C	/	/	3	/	/	-10
N=c1c2c(-c3ccccc3)c(-c3ccccc3)n(Cc3ccco3)c2ncn1Cc1ccco1	/	/	48*	/	/	91*
CCOc1ccccc1NC(=O)c1ccccc1-c1nc(-c2ccccc2OC)no1	1	10	24	-14	-7	-12
O=C(NCCc1ccc2c(c1)OCO2)C1CCN(S(=O)(=O)c2ccc(Cl)cc2)CC1	-8	9	5	-2	-3	-2
CCn1c(=S)sc2c(=O)n(-c3ccccc3)c(SC)nc21	2	7	21	-4	7	6

Source: PubChem BioAssay
